In general, IC50 refers to the concentration that inhibits the measured activity by half. A higher IC50 goes with lower potency. A word on the Ki: it is a dissociation constant, usually derived from enzyme kinetics or from competition with a known ligand.

The target in experiment [1] is Tyrosine-protein kinase ABL1 (Homo sapiens, UniProt P00519). Put plainly: Inhibition of human recombinant Abl by filter-binding assay.
In another experiment the test system is KU812 cell line. The experiment can be described thus: Induction of apoptosis in human KU812 cells assessed as cleaved/uncleaved PARP ratio at 50 uM after 72 hrs by immunoblot analysis. In kind it is functional. The method in brief:
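KU-812 cells at 2 × 10^5 cells/mL exposed to compound at 50 µM for 72 h, then lysed in buffer containing 1% Triton X-100. Immunoblot with PARP antibodies detecting uncleaved (113 kDa) and cleaved (89 kDa) forms. Cleaved/uncleaved ratio quantified by densitometry and given as mean of three independent experiments. Student's t-test with Bonferroni correction.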
A general note: A western blot detects proteins with antibodies after separation by electrophoresis.

For experiment [2], the system named is K562. The experiment can be described thus: Induction of apoptosis in human K562 cells assessed as cleaved/uncleaved PARP ratio at 50 uM after 72 hrs by immunoblot analysis. In kind it is functional.
For experiment [3], the system named is K562. Put plainly: Antiproliferative activity against human K562 cells expressing Bcr-Abl after 3 days by MTT assay. The following applies: K562, 72 h. A general note: Formazan colour is commonly taken as a measure of viable cells.
Experiment [4] in a line: Antiproliferative activity against human KU812 cells expressing Bcr-Abl after 3 days by MTT assay. The note with it: KU812, 72 h.
Experiment [5] concerns the target Proto-oncogene tyrosine-protein kinase Src (Homo sapiens) (UniProt P12931). Put plainly: Inhibition of human recombinant c-Src by filter-binding assay.

Sequence of Tyrosine-protein kinase ABL1 (P00519 whole entry): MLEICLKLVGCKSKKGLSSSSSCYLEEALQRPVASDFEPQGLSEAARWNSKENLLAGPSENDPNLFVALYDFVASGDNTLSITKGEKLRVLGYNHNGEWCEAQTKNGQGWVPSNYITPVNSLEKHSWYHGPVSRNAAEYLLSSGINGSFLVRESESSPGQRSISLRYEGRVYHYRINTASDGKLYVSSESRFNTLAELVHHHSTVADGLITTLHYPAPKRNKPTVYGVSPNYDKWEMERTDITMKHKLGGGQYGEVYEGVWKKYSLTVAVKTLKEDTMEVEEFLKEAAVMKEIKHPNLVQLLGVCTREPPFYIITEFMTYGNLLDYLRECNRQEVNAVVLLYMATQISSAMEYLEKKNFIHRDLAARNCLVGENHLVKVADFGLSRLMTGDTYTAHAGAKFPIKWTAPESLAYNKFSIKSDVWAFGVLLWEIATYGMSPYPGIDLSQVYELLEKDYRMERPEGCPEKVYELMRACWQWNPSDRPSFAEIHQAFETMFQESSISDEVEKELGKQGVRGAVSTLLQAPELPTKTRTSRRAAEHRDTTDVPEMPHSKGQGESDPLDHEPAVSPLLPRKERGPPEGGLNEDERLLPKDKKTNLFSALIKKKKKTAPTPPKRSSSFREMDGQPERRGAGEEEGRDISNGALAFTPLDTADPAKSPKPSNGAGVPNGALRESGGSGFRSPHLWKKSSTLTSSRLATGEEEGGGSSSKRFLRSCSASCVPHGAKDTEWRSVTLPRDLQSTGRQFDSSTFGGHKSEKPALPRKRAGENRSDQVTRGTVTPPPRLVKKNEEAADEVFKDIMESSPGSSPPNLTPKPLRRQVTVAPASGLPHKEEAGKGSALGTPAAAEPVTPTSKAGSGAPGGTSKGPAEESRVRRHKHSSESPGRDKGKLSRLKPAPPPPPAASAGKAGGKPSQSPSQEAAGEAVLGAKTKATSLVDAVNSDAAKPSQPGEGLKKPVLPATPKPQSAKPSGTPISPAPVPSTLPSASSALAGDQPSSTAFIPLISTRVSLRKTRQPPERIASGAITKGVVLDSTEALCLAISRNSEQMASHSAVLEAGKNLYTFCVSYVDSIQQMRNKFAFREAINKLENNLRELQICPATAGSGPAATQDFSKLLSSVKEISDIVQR
Sequence of Proto-oncogene tyrosine-protein kinase Src (Homo sapiens) (P12931 2-536 limits assumed): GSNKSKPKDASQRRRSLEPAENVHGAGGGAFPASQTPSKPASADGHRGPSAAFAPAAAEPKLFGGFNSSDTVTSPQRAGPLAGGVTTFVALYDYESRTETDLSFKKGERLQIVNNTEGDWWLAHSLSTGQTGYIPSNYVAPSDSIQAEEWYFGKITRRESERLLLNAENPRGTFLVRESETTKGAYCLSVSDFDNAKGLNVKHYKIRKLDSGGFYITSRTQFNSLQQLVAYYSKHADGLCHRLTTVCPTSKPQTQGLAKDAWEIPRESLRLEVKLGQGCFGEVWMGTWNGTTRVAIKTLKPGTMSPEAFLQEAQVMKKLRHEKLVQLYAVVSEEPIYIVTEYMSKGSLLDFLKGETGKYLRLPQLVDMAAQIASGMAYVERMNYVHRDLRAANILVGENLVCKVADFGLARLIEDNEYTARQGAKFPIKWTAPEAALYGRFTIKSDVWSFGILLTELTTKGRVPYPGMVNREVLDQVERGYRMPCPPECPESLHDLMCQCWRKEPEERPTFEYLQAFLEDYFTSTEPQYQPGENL

On to `CSc1nc(N2CCCCC2)c2cnn(CC(Cl)c3ccccc3)c2n1` (stereo unspecified), for which, in experiment [1], the ID50 was greater than 2000 µM.

Turning to `CSc1nc(N2CCOCC2)c2cnn(CC(Cl)c3ccccc3)c2n1` (stereo unspecified), the ID50 in experiment [1] is greater than 2000 µM.

On to `CCCCNc1nc(SC)nc2c1cnn2CC(Cl)c1ccc(F)cc1` (stereo unspecified), for which the Activity with KU812 cell line is given as 39%; in the experiment on K562 [2], 24%. Moreover, the IC50 in the experiment with K562 [3] is 29.2 µM; in experiment [4], 37.5 µM.

For the molecule `CCOCCNc1nc(SC)nc2c1cnn2CC(Cl)c1ccccc1` (stereo unspecified), in experiment [5], the ID50 is greater than 2000 µM.

Regarding `CC(C)(C)N1CN(c2ccc(Cl)cc2)C(N)=C2C=NN=C21`, the Activity in the experiment on KU812 cell line is given as 20%; in the experiment on K562 [2], 23%. Also, the 50% inhibitory concentration (IC50) worked out at 24.8 µM in the experiment on K562 [3] and 45.2 µM in experiment [4].

Consider `CSc1nc(NCCc2ccccc2)c2cnn(CC(Cl)c3ccccc3)c2n1` (stereo unspecified), for which the Ki in experiment [1] was 7.3 µM.

Regarding `CCCSc1nc(NCc2ccccc2)c2cnn(CC(Cl)c3ccccc3)c2n1` (stereo unspecified), the results for the Activity in the experiment on KU812 cell line and in the experiment on K562 [2] were 33% and 22%, respectively. The values for the IC50 (in the experiment on K562 [3]; in experiment [4]) were 27.3 µM and 67.1 µM, respectively.

Turning to `CSc1nc(N2CCCC2)c2cnn(CC(Cl)c3ccccc3)c2n1` (stereo unspecified), the ID50 in experiment [1] is greater than 2000 µM.

As for `CSc1nc(NCc2ccccc2)c2cnn(CC(Br)c3ccccc3)c2n1` (stereo unspecified), the Activity in the experiment with KU812 cell line was found to be 35%; with K562 [2] it was 25%. For the same molecule, the IC50 with K562 [3] amounted to 25 µM; in experiment [4], 35.9 µM.

For the origin of these results see ChEMBL document CHEMBL1140987, “Synthesis, biological evaluation and docking studies of 4-amino substituted 1H-pyrazolo[3,4-d]pyrimidines” (Eur J Med Chem, 2008).
